These results are taken from ChEMBL document CHEMBL1125727 (J Med Chem, 1991).

Molecules are shown by their SMILES.

As usually defined, the ILS is the gain in survival time of treated over control animals, in per cent. A higher ILS goes with much gain in survival. As usually defined, the IC50 is the point on the concentration scale where inhibition reaches its midpoint. Read a high IC50 as weaker potency.

Format in all cases: functional, cell-based
For assay [1], the system named is P388. The experiment in a line: Optimal dose administered as a single dose by intraperitoneal inoculation of 10 X E6 murine leukemia P388 cell lines. The note with it: Mus musculus. Summed up:
(§1)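 Mice inoculated intraperitoneally with 10⁶ P388 leukemia cells. Single drug dose on day 1 in 0.1 or 0.2 mL of 30% v/v ethanol/water. Optimal dose given in mg/kg. ILS is the percentage increase in lifespan at the optimal dose, with values above 20% taken as significant.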

For assay [2], the system named is P388. The experiment in a line: Percentage increase in lifespan of drug-related tumor bearing animals when heated at the optimal dose and tested in murine leukemia P388 cell lines. Particulars: Mus musculus. Summed up:
as §1

The test system of assay [3] is P388. Description: In vitro cytotoxicity against murine leukemia P388 cell line. The note with it: Mus musculus. Summed up: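 P388 cells kept in exponential growth in RPMI 1640 with 10% fetal calf serum. Log-phase cultures in 96-well plates with drug present throughout 72 h growth. Final density read by a modified MTT method. IC50 is the nominal concentration reducing cell density to 50% of control, with eight controls per plate.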

Assay [4] deals with UV4. Description: Hypersensitivity factor obtained from in vitro cytotoxicities against Chinese hamster ovary derived AA8 / UV4 cell lines. The note with it: Cricetulus griseus. Summed up:
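HF = IC50(AA8)/IC50(UV4). Both lines kept in Alpha MEM with 10% fetal calf serum and exposed to drug for 18 h, then washed three times and grown 72 h more. Density read by methylene blue. Each IC50 is the nominal concentration giving 50% of control density, with eight controls per plate.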

For assay [5], the system named is CHO-AA8. The experiment in a line: Compound was evaluated for in vitro cytotoxicities against Chinese hamster ovary derived AA8 cell lines. Particulars: Cricetulus griseus. Summed up: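 AA8 cells kept in exponential growth in Alpha MEM with 10% fetal calf serum. Log-phase cultures in 96-well plates, drug exposure 18 h, ended by three washes with fresh medium, then 72 h further growth. Cell density read by methylene blue staining. IC50 is the nominal concentration reducing cell density to 50% of control, with eight controls per plate.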

`CCN(CCCl)c1ccc(CCCNC(=O)c2ccc(NCCCc3ccc(N(CC)CCCl)cc3)c3cc4ccccc4nc23)cc1`: the OD in assay [1] amounted to 45 mg/kg. In assay [2], this compound showed an ILS of 25%. Further, the IC50 in assay [3] amounted to 0.29 µM; in assay [5], 1.5 µM. The HF in assay [4] is 5.4.
Regarding `COc1cc(NS(C)(=O)=O)ccc1Nc1ccc(C(=O)NCCCc2ccc(N(CCCl)CCCl)cc2)c2nc3ccccc3cc12`, the OD in assay [1] was 65 mg/kg. Moreover, in assay [2], the ILS amounted to 26%. The IC50 is 0.18 µM in assay [3] and over 4000 µM in assay [5]. Further, the HF in assay [4] was over 50.
Regarding `CCN(CCCl)c1ccc(SCCNC(=O)c2ccc(NCCSc3ccc(N(CC)CCCl)cc3)c3cc4ccccc4nc23)cc1`, the 50% inhibitory concentration (IC50) in assay [3] is 0.55 µM; in assay [5] it was 9.4 µM. This compound also came in with an HF in assay [4] of 7.4.
In turn, `O=C(O)CCCc1ccc(N(CCCl)CCCl)cc1` [CHLORAMBUCIL] showed an OD in assay [1] of 225 mg/kg. This compound came in with an ILS in assay [2] of 37%. This compound gave an HF in assay [4] of 58.
In the case of `CN(C)CCNC(=O)c1ccc(NCCCc2ccc(N(CCCl)CCCl)cc2)c2cc3ccccc3nc12`, the OD in assay [1] came out at 13.3 mg/kg. Also, the figures for the IC50 in assay [3] and in assay [5] were 0.06 µM and 0.21 µM, respectively. Besides, the HF in assay [4] amounted to 19.
